In data set [1] the test system is Mycobacterium tuberculosis. In words: Antitubercular activity against Mycobacterium tuberculosis H37Rv after 7 to 11 days by microdilution method. The format is functional. The gist of the method:
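M. tuberculosis H37Rv grown in Middlebrook 7H9 with OADC, diluted in 7H9-OADC to 10⁴ CFU/mL and added to serial compound dilutions in 96-well microdilution plates. Incubated at 37 °C in humidified incubator, growth scored visually. MIC = lowest concentration with growth similar to 10 CFU inoculum-only well; isoniazid positive control.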

Data set [2] in a line: Growth inhibition of human HepG2 cells at 20 uM after 48 hrs by MTT assay. As to conditions: read-out: GI. The format is cell-based. The gist of the method: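 Cells seeded at 2500/well, cultured 24 h, then exposed to compound at 20 μM for 48 h. MTT (20 μL of 5 mg/ml stock) added for 2.5 h at 37 °C. Supernatant removed, formazan dissolved in DMSO with 15–20 min shaking, absorbance read at 570 nm. Inhibitory rate is the mean of three independent experiments.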

In brackets after ≈: the same amount, converted by molar mass.

On to `COc1ccc(NC(=O)Cc2cccc(Oc3ccccc3)c2)c(OC)c1`, for which inhibition of growth in data set [1] (MIC) required 32 µg/mL (≈ 88.1 µM). Moreover, the inhibition at 48 h, 20 µM in data set [2] came to 4.11%.
Consider `O=C(Cc1cccc(Oc2ccccc2)c1)Nc1cccc(Cl)c1`, for which, in data set [1], it took 32 µg/mL (≈ 94.7 µM) to inhibit growth (MIC) and the MIC90 was determined as 16 µg/mL (≈ 47.4 µM). Moreover, the inhibition at 48 h, 20 µM in data set [2] stood at 7.95%.
In the same order, the values of `O=C(CCc1cccc(Oc2ccccc2)c1)Nc1cccc(Cl)c1` are 32 µg/mL (≈ 91 µM), 16 µg/mL (≈ 45.5 µM) and 25.1%.
The matching figures for `O=C(Cc1cccc(Oc2ccccc2)c1)Nc1nccs1`: 32 µg/mL (≈ 103 µM), 16 µg/mL (≈ 51.6 µM) and 39.9%.
In data set [1], `O=C(Cc1cccc(Oc2ccccc2)c1)Nc1ccc(Br)cc1` had an MIC of 64 µg/mL (≈ 167 µM) and an MIC90 of 16 µg/mL (≈ 41.9 µM). Further, in data set [2], the inhibition at 48 h, 20 µM came out at 15.7%.
In turn, `O=C(Cc1cccc(Oc2ccccc2)c1)Nc1ccc(Cl)c(Cl)c1` returned an MIC in data set [1] of 4 µg/mL (≈ 10.7 µM). Also, the inhibition at 48 h, 20 µM in data set [2] was 7%.
On to `NNC(=O)c1ccncc1` [ISONIAZID], for which, in data set [1], the lowest concentration to inhibit growth (MIC) was 0.0625 µg/mL (≈ 0.456 µM) and the MIC90 is 0.0625 µg/mL (≈ 0.456 µM). The inhibition at 48 h, 20 µM in data set [2] worked out at 3.51%.
In data set [1], `COc1ccc2nc(NC(=O)Cc3cccc(Oc4ccccc4)c3)sc2c1` came in with a minimal inhibitory concentration (MIC) of 16 µg/mL (≈ 41 µM) and an MIC90 of 8 µg/mL (≈ 20.5 µM). Moreover, the inhibition at 48 h, 20 µM in data set [2] amounted to 4.29%.
In data set [1], `O=C(Cc1cccc(Oc2ccccc2)c1)NC(c1ccccc1)c1ccccc1` returned an MIC of 32 µg/mL (≈ 81.3 µM) and an MIC90 of 8 µg/mL (≈ 20.3 µM). For the same compound, the inhibition at 48 h, 20 µM in data set [2] was 4.84%.
For the compound `O=C(Cc1cccc(Oc2ccc(Cl)cc2)c1)Nc1cccc(Cl)c1`, in data set [1], the MIC was 32 µg/mL (≈ 86 µM) and the MIC90 turned out to be 16 µg/mL (≈ 43 µM). In addition, in data set [2], the inhibition at 48 h, 20 µM was determined as 27.1%.
In data set [1], `O=C(Nc1cccc(Cl)c1)c1ccc(Oc2ccccc2)cc1` yielded an MIC of 32 µg/mL (≈ 98.8 µM) and an MIC90 of 16 µg/mL (≈ 49.4 µM). Moreover, in data set [2], the inhibition at 48 h, 20 µM turned out to be 29.2%.
The matching figures for `O=C(Cc1cccc(Oc2ccccc2)c1)Nc1ccc(F)c(F)c1`: 32 µg/mL (≈ 94.3 µM), 8 µg/mL (≈ 23.6 µM) and 26.7%.
In data set [1], `O=C(CCCc1cccc(Oc2ccccc2)c1)Nc1cccc(Cl)c1` gave an MIC of 32 µg/mL (≈ 87.5 µM) and an MIC90 of 16 µg/mL (≈ 43.7 µM).
Take `O=C(Cc1cccc(Oc2ccc(F)cc2)c1)Nc1cccc(Cl)c1`: in data set [1], the MIC stood at 32 µg/mL (≈ 89.9 µM) and the MIC90 was 16 µg/mL (≈ 45 µM). Moreover, in data set [2], the inhibition at 48 h, 20 µM is 23.5%.
In data set [1], `O=C(Cc1cccc(Oc2ccccc2)c1)Nc1ccc(Br)cc1Cl` returned a minimal inhibitory concentration (MIC) of 32 µg/mL (≈ 76.8 µM) and an MIC90 of 16 µg/mL (≈ 38.4 µM). Further, in data set [2], the inhibition at 48 h, 20 µM was 12.8%.
In data set [1], `O=C(Nc1cccc(Cl)c1)c1cccc(Oc2ccccc2)c1` came in with an MIC of 32 µg/mL (≈ 98.8 µM) and an MIC90 of 16 µg/mL (≈ 49.4 µM). For the same compound, in data set [2], the inhibition at 48 h, 20 µM worked out at 7.07%.
In data set [1], `O=C(Cc1cccc(Oc2ccccc2)c1)Nc1ccc([N+](=O)[O-])cc1` returned an MIC of 32 µg/mL (≈ 91.9 µM) and an MIC90 of 8 µg/mL (≈ 23 µM). For the same compound, the inhibition at 48 h, 20 µM in data set [2] was found to be 36.4%.
The matching figures for `Cc1ccc(NC(=O)Cc2cccc(Oc3ccccc3)c2)nc1`: 32 µg/mL (≈ 101 µM), 8 µg/mL (≈ 25.1 µM) and 12.2%.
The matching figures for `O=C(Cc1cccc(Oc2ccccc2)c1)Nc1ccc(C(F)(F)F)cc1`: 32 µg/mL (≈ 86.2 µM), 8 µg/mL (≈ 21.5 µM) and 10.3%.
In data set [1], `O=C(Cc1cccc(Oc2ccccc2)c1)Nc1cccc2ccccc12` gave an MIC of 64 µg/mL (≈ 181 µM) and an MIC90 of 32 µg/mL (≈ 90.5 µM). In data set [2], the inhibition at 48 h, 20 µM stood at 3.31%.
In data set [1], `N#Cc1ccccc1NC(=O)Cc1cccc(Oc2ccccc2)c1` came in with an MIC of 32 µg/mL (≈ 97.5 µM). The inhibition at 48 h, 20 µM in data set [2] is 19.1%.
In data set [1], `O=C(Cc1cccc(Oc2ccccc2)c1)Nc1ccc(OC(F)(F)F)cc1` came in with an MIC of 32 µg/mL (≈ 82.6 µM) and an MIC90 of 16 µg/mL (≈ 41.3 µM). The inhibition at 48 h, 20 µM in data set [2] was determined as 4.71%.
The matching figures for `O=C(Cc1cccc(Oc2ccccc2)c1)Nc1cccc([N+](=O)[O-])c1`: 32 µg/mL (≈ 91.9 µM), 16 µg/mL (≈ 45.9 µM) and 0.95%.

The record behind these values is ChEMBL document CHEMBL1938318, “Design, synthesis and evaluation of novel molecules with a diphenyl ether nucleus as potential antitubercular agents” (Bioorg Med Chem Lett, 2012).
